Test results as given in ChEMBL document CHEMBL1122881, “A dipeptide derived from kainic and L-glutamic acids: a selective antagonist of amino acid induced neuroexcitation with anticonvulsant properties” (1985).

Assays:
Assay type in all cases: functional
Mus musculus = species on record: Mus musculus; experiment: Effective dose required to protect mice from picrotoxin-induced seizures
Outline: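 CD1 mice of either sex (20–30 g), unanaesthetised, received 5 μL of drug in phosphate-buffered saline pH 7.4, or vehicle, icv (1 mm posterior, 1 mm lateral to bregma, 2.6 mm deep). Picrotoxin 3 mg/kg was given iv in the tail vein 10 min later. Stage 5 seizures were scored over 30 min, with at least 8 mice per group, and ED50 was calculated.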

Rattus norvegicus [1] = species on record: Rattus norvegicus; experiment: Compound (1 mM) to block the increase in the permeability of the neuronal sodium ions in rat striatum slices by excitatory 0.1 M of Quis qulalic acid; conditions: in the assay text read “0.1 mM” for “0.1 M”
Outline: (§1)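 Values are percent of the efflux increase given by the agonist alone (100%), as mean ± standard deviation of at least triplicate experiments. Difference from control was tested by variance analysis.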

Rattus norvegicus [2] = species on record: Rattus norvegicus; experiment: Compound (1 mM) to block the increase in the permeability of the neuronal sodium ions in rat striatum slices by excitatory 0.1 mM of Kainic Acid.; outline: as §1
Rattus norvegicus [3] = species on record: Rattus norvegicus; experiment: Compound (1 mM) to block the increase in the permeability of the neuronal sodium ions in rat striatum slices by excitatory 0.5 mM of L-GLutamic acid.; outline: as §1
Rattus norvegicus [4] = species on record: Rattus norvegicus; experiment: Compound (1 mM) to block the increase in the permeability of the neuronal sodium ions in rat striatum slices by excitatory 30 uM of N-methyl-D-aspartic acid; outline: as §1

## C=C(C)[C@H]1CN[C@H](C(=O)O)[C@H]1CC(=O)NC(CCC(=O)O)C(=O)O (stereo not given in full)
Mus musculus
  ED50: 170 nM
Rattus norvegicus [1]
  Mean response: 69
Rattus norvegicus [2]
  Mean response: 84
Rattus norvegicus [3]
  Mean response: 90
Rattus norvegicus [4]
  Mean response: 16
